# Experimental data taken from ChEMBL document CHEMBL4373708 (J Med Chem, 2019).
# Active and inactive are the calls of the source. The calls are words filed in the database; no cut-off is given here.
# Assays:
# [1] = Tmax in mouse at 5 mg/kg, ip by LC-MS analysis; format: ADME, organism-based; settings: in vivo
# Procedure, shortened: (§1)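 Single intraperitoneal or oral dose in mice at 5 mg/kg (vehicle: saline with 5% DMSO and 10% Kolliphor HS 15) or 10 mg/kg (vehicle: PBS with 5% DMSO and 20% (2-hydroxypropyl)-β-cyclodextrin). Blood taken by retroorbital puncture at set times, serum separated by centrifugation at 4000 g for 20 min at 24 °C, compound quantified by LC/MS.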
# [2] = AUC in mouse at 5 mg/kg, ip by LC-MS analysis; format: ADME, organism-based; settings: in vivo; procedure, shortened: as §1
# Mus musculus [3] = assay: Anti-absorptive activity in loperamide-induced CD-1 mouse model of constipation assessed as improvement in stool weight at 5 mg/kg, po administered via gavage for 1 hr prior to loperamide challenge and measured after 3 hrs; format: functional, organism-based
# Procedure, shortened: (§2)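 Female CD1 mice aged 8–10 weeks were gavaged with 5 mg/kg compound or vehicle 1 h before ip loperamide (0.3 mg/kg in 5% ethanol/PBS). Mice were kept singly in metabolic cages and stool collected for 3 h. Total weight and pellet number were recorded; water content = (wet−dry)/wet after drying at 80 °C for 24 h. Mean ± S.E.M., 4-6 mice per group.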
# [4] = biological target: T1, Solute carrier family 26 member 6 (Mus musculus) (UniProt Q8CIW6); assay: Inhibition of mouse slc26a6 expressed in FRT cells co-expressing EYFP-H148Q/I152L/F46L assessed as reduction in protein-mediated chloride/iodide exchange at 10 uM preincubated for 10 mins followed by NaI-substituted PBS addition and measured by YFP-based fluorescence assay; format: cell-based
# T1 sequence (whole entry): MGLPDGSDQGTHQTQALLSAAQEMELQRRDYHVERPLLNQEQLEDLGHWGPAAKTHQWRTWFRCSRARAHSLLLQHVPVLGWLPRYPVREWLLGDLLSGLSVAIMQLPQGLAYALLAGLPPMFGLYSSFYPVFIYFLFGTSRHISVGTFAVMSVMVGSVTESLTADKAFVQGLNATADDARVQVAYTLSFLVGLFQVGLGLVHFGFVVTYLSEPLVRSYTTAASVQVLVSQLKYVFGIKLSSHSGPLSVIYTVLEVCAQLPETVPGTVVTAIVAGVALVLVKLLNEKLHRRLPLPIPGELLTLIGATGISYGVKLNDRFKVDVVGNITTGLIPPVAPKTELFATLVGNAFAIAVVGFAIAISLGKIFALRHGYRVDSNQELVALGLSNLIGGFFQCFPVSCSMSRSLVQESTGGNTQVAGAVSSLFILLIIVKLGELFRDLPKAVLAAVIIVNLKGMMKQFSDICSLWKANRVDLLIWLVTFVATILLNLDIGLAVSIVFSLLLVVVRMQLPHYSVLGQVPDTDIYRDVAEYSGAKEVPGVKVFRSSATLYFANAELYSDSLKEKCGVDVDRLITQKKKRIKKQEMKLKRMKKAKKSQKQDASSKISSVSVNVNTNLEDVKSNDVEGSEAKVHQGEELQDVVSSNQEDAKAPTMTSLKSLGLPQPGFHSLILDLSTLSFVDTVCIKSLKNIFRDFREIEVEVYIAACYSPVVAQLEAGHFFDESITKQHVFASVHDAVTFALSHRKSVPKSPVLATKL
# Procedure, shortened: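 FRT cells expressing the given slc26 transporter plus EYFP-H148Q/I152L/F46L were preincubated 10 min with 0 or 10 µM compound in PBS. Iodide-substituted PBS was then added (140 mM NaCl replaced by NaI). The rate of YFP fluorescence quenching gave chloride/iodide exchange.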
# [5] = Tmax in mouse at 5 mg/kg, po by LC-MS analysis; format: ADME, organism-based; settings: in vivo; procedure, shortened: as §1
# [6] = Cmax in mouse at 5 mg/kg, po by LC-MS analysis; format: ADME, organism-based; set-up: dose 5 mg/kg, route oral; settings: in vivo; procedure, shortened: as §1
# Mus musculus [7] = assay: Anti-absorptive activity in loperamide-induced CD-1 mouse model of constipation assessed as improvement in fecal pellet number at 5 mg/kg, po administered via gavage for 1 hr prior to loperamide challenge and measured after 3 hrs; format: functional, organism-based; procedure, shortened: as §2
# [8] = Cmax in mouse at 5 mg/kg, ip by LC-MS analysis; format: ADME, organism-based; set-up: dose 5 mg/kg, route intraperitoneal; settings: in vivo; procedure, shortened: as §1
# [9] = AUC in mouse at 5 mg/kg, po by LC-MS analysis; format: ADME, organism-based; settings: in vivo; procedure, shortened: as §1
# Mus musculus [10] = assay: Anti-absorptive activity in loperamide-induced CD-1 mouse model of constipation assessed as improvement in stool water content at 5 mg/kg, po administered via gavage for 1 hr prior to loperamide challenge and measured after 3 hrs; format: functional, organism-based; procedure, shortened: as §2
# [11] = Drug uptake in mouse serum at 5 mg/kg, po or ip measured after 16 hrs by LC-MS analysis; format: ADME, organism-based; settings: in vivo; procedure, shortened: as §1
# [12] = AUC in mouse at 10 mg/kg, po by LC-MS analysis; format: ADME, organism-based; settings: in vivo; procedure, shortened: as §1
# Mus musculus [13] = assay: Anti-absorptive activity in loperamide-induced CD-1 mouse model of constipation assessed as stool hydration at 1 mg/kg, po administered via gavage for 1 hr prior to loperamide challenge and measured after 3 hrs relative to control; format: functional
# Procedure, shortened: (§3)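 Mice were held singly in metabolic cages with food and water. Stool was collected 3 h for weight and pellet count; water content = (wet−dry)/wet after drying 24 h at 80 °C. 5-8 mice/group, one-way ANOVA with Newman-Keuls.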
# [14] = AUC in mouse at 10 mg/kg, ip by LC-MS analysis; format: ADME, organism-based; settings: in vivo; procedure, shortened: as §1
# [15] = Tmax in mouse at 10 mg/kg, ip by LC-MS analysis; format: ADME, organism-based; settings: in vivo; procedure, shortened: as §1
# Mus musculus [16] = assay: Anti-absorptive activity in loperamide-induced CD-1 mouse model of constipation assessed as improvement in stool weight at 3 mg/kg, po administered via gavage for 1 hr prior to loperamide challenge and measured after 3 hrs; format: functional, organism-based; procedure, shortened: as §3
# [17] = Cmax in mouse at 10 mg/kg, ip by LC-MS analysis; format: ADME, organism-based; set-up: dose 10 mg/kg, route intraperitoneal; settings: in vivo; procedure, shortened: as §1
# Mus musculus [18] = assay: Anti-absorptive activity in loperamide-induced CD-1 mouse model of constipation assessed as improvement in stool water content at 3 mg/kg, po administered via gavage for 1 hr prior to loperamide challenge and measured after 3 hrs; format: functional, organism-based; procedure, shortened: as §3
# [19] = Toxicity in CD-1 mouse assessed as effect on fecal pellet number at 10 mg/kg, po administered via gavage for 1 hr; format: organism-based; settings: in vivo
# Procedure, shortened: (§4)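 Female CD1 mice aged 8–10 weeks without loperamide: 10 mg/kg compound or vehicle (PBS with 5% DMSO and 20% (2-hydroxypropyl)-β-cyclodextrin) by gavage, 1 h before ip injection of loperamide vehicle (5% ethanol in PBS). Mice were caged singly in metabolic cages and stool collected 3 h for weight, pellet count and water content (dried 80 °C, 24 h).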
# [20] = Tmax in mouse at 10 mg/kg, po by LC-MS analysis; format: ADME, organism-based; settings: in vivo; procedure, shortened: as §1
# [21] = Toxicity in CD-1 mouse assessed as effect on stool water content at 10 mg/kg, po administered via gavage for 1 hr; format: organism-based; settings: in vivo; procedure, shortened: as §4
# [22] = Cmax in mouse at 10 mg/kg, po by LC-MS analysis; format: ADME, organism-based; set-up: dose 10 mg/kg, route oral; settings: in vivo; procedure, shortened: as §1
# [23] = Drug level in mouse serum at 10 mg/kg, po or ip measured after 72 hrs by LC-MS analysis; format: ADME, organism-based; settings: read-out: Drug uptake; procedure, shortened: as §1
# [24] = Toxicity in CD-1 mouse assessed as effect on stool weight at 10 mg/kg, po administered via gavage for 1 hr; format: organism-based; settings: in vivo; procedure, shortened: as §4
# Mus musculus [25] = assay: Anti-absorptive activity in loperamide-induced CD-1 mouse model of constipation assessed as improvement in fecal pellet number at 3 mg/kg, po administered via gavage for 1 hr prior to loperamide challenge and measured after 3 hrs; format: functional, organism-based; procedure, shortened: as §3
smiles,measurement,setting,value
Cc1c(CC(=O)O)c(=O)oc2c(C)c(OCc3cccc(C(F)(F)F)c3)ccc12,Tmax,[1],48 min
same,AUC,[2],418 µM·h
same,Activity,Mus musculus [3],Active
same,inhibition,[4],inactive
same,Tmax,[5],48 min
same,Cmax,[6],12.9 µM
same,Activity,Mus musculus [7],Active
same,Cmax,[8],70.2 µM
same,AUC,[9],69 µM·h
same,Activity,Mus musculus [10],Active
same,Drug uptake,[11],Active
Cc1c(CC(=O)O)c(=O)oc2c(C)c(OCc3cccc(I)c3)ccc12,AUC,[12],130 µM·h
same,Activity,Mus musculus [13],>50%
same,AUC,[14],331 µM·h
same,Tmax,[15],30 min
same,Activity,Mus musculus [16],Active
same,inhibition,[4],inactive
same,Cmax,[17],29.1 µM
same,Activity,Mus musculus [18],Active
same,Activity,[19],Non-Toxic
same,Tmax,[20],390 min
same,Activity,[21],Non-Toxic
same,Cmax,[22],4.7 µM
same,concentration at 72 h,[23],1 µM
same,Activity,[24],Non-Toxic
same,Activity,Mus musculus [25],Active
